Test results as given in ChEMBL document CHEMBL1255444, “In vitro antibacterial activities of JNJ-Q2, a new broad-spectrum fluoroquinolone” (Antimicrob Agents Chemother, 2010).
Converted amounts (≈) assume the structure as drawn. The source made the active and inactive calls. The rule behind the calls is not given here.

What was measured:
[1] = tested on: Providencia stuartii; experiment: Ratio of Moxifloxacin MIC90 to compound MIC90 for Providencia stuartii; format: functional
[2] = Aqueous solubility of the compound; format: physicochemical
[3] = tested on: Streptococcus pneumoniae; experiment: Antibacterial activity against erythromycin-resistant Streptococcus pneumoniae by broth microdilution method; format: functional, organism-based
Summary of the method: (§1)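 CLSI M07-A7 broth microdilution MIC. Medium was cation-adjusted Mueller-Hinton broth. For S. pneumoniae it was Mueller-Hinton supplemented with 5% lysed horse blood. CLSI quality-control strains were included as appropriate.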

[4] = tested on: Streptococcus pneumoniae; experiment: Antibacterial activity against multidrug resistant Streptococcus pneumoniae by broth microdilution method; format: functional, organism-based
Summary of the method: (§2)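 CLSI M07-A7 broth microdilution MIC in cation-adjusted Mueller-Hinton medium. For S. pneumoniae the medium was supplemented with 5% lysed horse blood. CLSI quality-control strains were included as appropriate.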

[5] = tested on: Staphylococcus aureus; experiment: Antibacterial activity against methicillin-susceptible Staphylococcus aureus by broth microdilution method; format: functional
[6] = tested on: Enterococcus faecalis; experiment: Antibacterial activity against Enterococcus faecalis ATCC 29212 by broth microdilution method; format: functional
Summary of the method: (§3)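 MICs by CLSI M07-A7 broth microdilution in cation-adjusted Mueller-Hinton medium. For S. pneumoniae the medium was supplemented with 5% lysed horse blood. CLSI quality control strains were run alongside as appropriate.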

[7] = tested on: Moraxella catarrhalis; experiment: Antibacterial activity against Moraxella catarrhalis by broth microdilution method; format: functional; summary of the method: as §3
[8] = tested on: Escherichia coli; experiment: Antibacterial activity against ciprofloxacin-susceptible, -intermediate Escherichia coli by broth microdilution method; format: functional
[9] = tested on: Escherichia coli; experiment: Antibacterial activity against ciprofloxacin-resistant Escherichia coli by broth microdilution method; format: functional; summary of the method: as §1
[10] = tested on: Enterobacter cloacae; experiment: Antibacterial activity against Enterobacter cloacae by broth microdilution method; format: functional
[11] = tested on: Providencia stuartii; experiment: Antibacterial activity against Providencia stuartii by broth microdilution method; format: functional; summary of the method: as §3
[12] = tested on: Pseudomonas aeruginosa; experiment: Antibacterial activity against Pseudomonas aeruginosa ATCC 27853 by broth microdilution method; format: functional; summary of the method: as §3
[13] = tested on: Streptococcus pneumoniae; experiment: Antibacterial activity against Streptococcus pneumoniae isolate OC7189 assessed as log reduction in bacterial growth at 4 times MIC measured at 24 hrs by time-kill assay; format: functional
Summary of the method: (§4)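 Drug was diluted from 50× stocks made in water or acidified water. Samples were taken at 6 and 24 h and serially diluted onto TSA-5% sheep blood plates. Plates were incubated 20–24 h at 37°C in 5% CO2 before counting CFU. Log10 titer change is given relative to the starting inoculum.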

[14] = tested on: Streptococcus pneumoniae; experiment: Antibacterial activity against Streptococcus pneumoniae isolate OC6608 assessed as log reduction in bacterial growth at 2 times MIC measured at 6 hrs by time-kill assay; format: functional; summary of the method: as §4
[15] = tested on: Streptococcus pneumoniae; experiment: Antibacterial activity against Streptococcus pneumoniae isolate OC5462 assessed as log reduction in bacterial growth at 4 times MIC measured at 24 hrs by time-kill assay; format: functional; summary of the method: as §4
[16] = tested on: Streptococcus pneumoniae; experiment: Antibacterial activity against Streptococcus pneumoniae isolate OC7376 assessed as log reduction in bacterial growth at 4 times MIC measured at 6 hrs by time-kill assay; format: functional; summary of the method: as §4
[17] = tested on: Streptococcus pneumoniae; experiment: Antibacterial activity against Streptococcus pneumoniae isolate OC7376 assessed as log reduction in bacterial growth at 4 times MIC measured at 24 hrs by time-kill assay; format: functional; summary of the method: as §4
[18] = tested on: Streptococcus pneumoniae; experiment: Antibacterial activity against Streptococcus pneumoniae isolate OC6790 by broth microdilution method; format: functional; summary of the method: as §1
[19] = tested on: Streptococcus pneumoniae; experiment: Antibacterial activity against Streptococcus pneumoniae isolate OC6790 assessed as log reduction in bacterial growth at 2 times MIC measured at 6 hrs by time-kill assay; format: functional; summary of the method: as §4
[20] = tested on: Streptococcus pneumoniae; experiment: Antibacterial activity against Streptococcus pneumoniae isolate OC6790 assessed as log reduction in bacterial growth at 4 times MIC measured at 6 hrs by time-kill assay; format: functional; summary of the method: as §4
[21] = tested on: Streptococcus pneumoniae; experiment: Antibacterial activity against Streptococcus pneumoniae isolate OC6790 assessed as log reduction in bacterial growth at 2 times MIC measured at 24 hrs by time-kill assay; format: functional; summary of the method: as §4
[22] = tested on: Streptococcus pneumoniae; experiment: Antibacterial activity against Streptococcus pneumoniae isolate OC7368 assessed as log reduction in bacterial growth at 2 times MIC measured at 24 hrs by time-kill assay; format: functional; summary of the method: as §4
[23] = tested on: Streptococcus pneumoniae; experiment: Antibacterial activity against Streptococcus pneumoniae isolate OC7348 assessed as log reduction in bacterial growth at 2 times MIC measured at 6 hrs by time-kill assay; format: functional; summary of the method: as §4
[24] = tested on: Streptococcus pneumoniae; experiment: Antibacterial activity against Streptococcus pneumoniae isolate OC7348 assessed as log reduction in bacterial growth at 4 times MIC measured at 6 hrs by time-kill assay; format: functional; summary of the method: as §4
[25] = tested on: Streptococcus pneumoniae; experiment: Antibacterial activity against Streptococcus pneumoniae isolate OC7348 assessed as log reduction in bacterial growth at 2 times MIC measured at 24 hrs by time-kill assay; format: functional; summary of the method: as §4
[26] = tested on: Streptococcus pneumoniae; experiment: Antibacterial activity against Streptococcus pneumoniae isolate OC6585 assessed as log reduction in bacterial growth at 2 times MIC measured at 6 hrs by time-kill assay; format: functional; summary of the method: as §4
[27] = tested on: Streptococcus pneumoniae; experiment: Antibacterial activity against Streptococcus pneumoniae isolate OC6585 assessed as log reduction in bacterial growth at 2 times MIC measured at 24 hrs by time-kill assay; format: functional; summary of the method: as §4
[28] = tested on: Staphylococcus aureus; experiment: Antibacterial activity against methicillin-resistant Staphylococcus aureus isolate OC11696 by broth microdilution method; format: functional; summary of the method: as §1
[29] = tested on: Staphylococcus aureus; experiment: Antibacterial activity against methicillin-resistant Staphylococcus aureus isolate OC8530 harboring gyrA S84L and parC I143V mutant gene by broth microdilution method; format: functional; summary of the method: as §2
[30] = tested on: Staphylococcus aureus; experiment: Antibacterial activity against methicillin-resistant Staphylococcus aureus isolate OC4222 harboring gyrA S84L and parC S80F mutant gene by broth microdilution method; format: functional; summary of the method: as §1
[31] = tested on: Staphylococcus aureus; experiment: Antibacterial activity against methicillin-resistant Staphylococcus aureus isolate OC11521 harboring gyrA S84L/S85P, parC E84G mutant gene by broth microdilution method; format: functional; summary of the method: as §1
[32] = tested on: Staphylococcus aureus; experiment: Antibacterial activity against methicillin-resistant Staphylococcus aureus isolate OC8525 harboring wild type quinolone resistance-determining region assessed as log reduction in bacterial growth at 4 times MIC measured at 24 hrs by time-kill assay; format: functional
Summary of the method: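 Time-kill in cation-adjusted Mueller-Hinton broth. […] Samples were taken up to 24 h, serially diluted onto TSA and counted after 20–24 h at 37°C. Result is log10 decrease at 24 h from the starting inoculum; detection limit 100 CFU.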

[33] = tested on: Staphylococcus aureus; experiment: Antibacterial activity against methicillin-resistant Staphylococcus aureus isolate OC11696 assessed as log reduction in bacterial growth at 2 times MIC measured at 24 hrs by time-kill assay; format: functional
Summary of the method: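 Overnight MRSA cultures were diluted into fresh cation-adjusted Mueller-Hinton broth to about 5 × 10^6 CFU/ml. […] Samples were plated serially diluted on trypticase soy agar, and CFU were counted after 20-24 h at 37°C. Value is the log10 decrease at 24 h from the starting inoculum; detection limit 100 CFU.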

[34] = tested on: Streptococcus pneumoniae; experiment: Antibacterial activity against Streptococcus pneumoniae OC7453 harboring gyrA S81F mutant gene by agar dilution method; format: functional
Summary of the method: (§5)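 MICs for the resistance-selection studies were determined by CLSI agar dilution on Mueller-Hinton medium. For S. pneumoniae the medium was supplemented with 5% lysed horse blood. For MRSA fluctuation-assay strains an arithmetic agar dilution scheme was used for a more precise MIC.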

[35] = tested on: Staphylococcus aureus; experiment: Antibacterial activity against methicillin-resistant Staphylococcus aureus isolate OC15425 harboring gyrA S84L and parC S80F mutant gene by agar dilution method; format: functional; summary of the method: as §5

## COc1c(N2CCC/C(=C(\F)CN)C2)c(F)cc2c(=O)c(C(=O)O)cn(C3CC3)c12 [ACORAFLOXACIN]
[1]
  Ratio: 16
[2]
  solubility: 4520 µg/mL (≈ 10800 µM)
[3]
  Activity: Active
[4]
  Activity: Active
[5]
  MIC50: 0.015 µg/mL (≈ 0.0358 µM)
  MIC90: 0.015 µg/mL (≈ 0.0358 µM)
[6]
  MIC50: 0.06 µg/mL (≈ 0.143 µM)
  MIC90: 0.5 µg/mL (≈ 1.19 µM)
[7]
  MIC: ≤ 0.015 µg/mL
  MIC50: ≤ 0.015 µg/mL
  MIC90: ≤ 0.015 µg/mL
[8]
  MIC50: 0.06 µg/mL (≈ 0.143 µM)
  MIC90: 0.25 µg/mL (≈ 0.596 µM)
[9]
  MIC50: 4 µg/mL (≈ 9.54 µM)
  MIC90: 16 µg/mL (≈ 38.1 µM)
[10]
  MIC50: 0.12 µg/mL (≈ 0.286 µM)
  MIC90: 0.12 µg/mL (≈ 0.286 µM)
[11]
  MIC50: 2 µg/mL (≈ 4.77 µM)
  MIC90: 4 µg/mL (≈ 9.54 µM)
[12]
  MIC50: 1 µg/mL (≈ 2.38 µM)
  MIC90: 2 µg/mL (≈ 4.77 µM)
[13]
  deltalog10CFU/ml: 7.2
[14]
  deltalog10CFU/ml: 3.8
[15]
  deltalog10CFU/ml: 6.8
[16]
  deltalog10CFU/ml: 5.3
[17]
  deltalog10CFU/ml: 6.3
[18]
  MIC: 0.12 µg/mL (≈ 0.286 µM)
[19]
  deltalog10CFU/ml: 3.6
[20]
  deltalog10CFU/ml: 3.6
[21]
  deltalog10CFU/ml: 7.2
[22]
  deltalog10CFU/ml: 7.2
[23]
  deltalog10CFU/ml: 3.8
[24]
  deltalog10CFU/ml: 3.6
[25]
  deltalog10CFU/ml: 7
[26]
  deltalog10CFU/ml: 3.9
[27]
  deltalog10CFU/ml: 6.6
[28]
  MIC: 0.06 µg/mL (≈ 0.143 µM)
[29]
  MIC: 0.25 µg/mL (≈ 0.596 µM)
[30]
  MIC: 0.5 µg/mL (≈ 1.19 µM)
[31]
  MIC: 1 µg/mL (≈ 2.38 µM)
[32]
  deltalog10CFU/ml: 5
[33]
  deltalog10CFU/ml: 6.5
[34]
  MIC: 0.03 µg/mL (≈ 0.0715 µM)
[35]
  MIC: 0.12 µg/mL (≈ 0.286 µM)
